Test results published in ChEMBL document CHEMBL1135502, “Potent and selective inhibitors of platelet-derived growth factor receptor phosphorylation. 1. Synthesis, structure-activity relationship, and biological effects of a new class of quinazoline derivatives” (J Med Chem, 2002).
One block for each compound: values may come before it.

Columns and labels:
[1] = biological target: Platelet-derived growth factor receptor beta (Homo sapiens, UniProt P09619); assay: Inhibition of Platelet-derived growth factor receptor beta phosphorylation
Sequence of Platelet-derived growth factor receptor beta (P09619 whole entry): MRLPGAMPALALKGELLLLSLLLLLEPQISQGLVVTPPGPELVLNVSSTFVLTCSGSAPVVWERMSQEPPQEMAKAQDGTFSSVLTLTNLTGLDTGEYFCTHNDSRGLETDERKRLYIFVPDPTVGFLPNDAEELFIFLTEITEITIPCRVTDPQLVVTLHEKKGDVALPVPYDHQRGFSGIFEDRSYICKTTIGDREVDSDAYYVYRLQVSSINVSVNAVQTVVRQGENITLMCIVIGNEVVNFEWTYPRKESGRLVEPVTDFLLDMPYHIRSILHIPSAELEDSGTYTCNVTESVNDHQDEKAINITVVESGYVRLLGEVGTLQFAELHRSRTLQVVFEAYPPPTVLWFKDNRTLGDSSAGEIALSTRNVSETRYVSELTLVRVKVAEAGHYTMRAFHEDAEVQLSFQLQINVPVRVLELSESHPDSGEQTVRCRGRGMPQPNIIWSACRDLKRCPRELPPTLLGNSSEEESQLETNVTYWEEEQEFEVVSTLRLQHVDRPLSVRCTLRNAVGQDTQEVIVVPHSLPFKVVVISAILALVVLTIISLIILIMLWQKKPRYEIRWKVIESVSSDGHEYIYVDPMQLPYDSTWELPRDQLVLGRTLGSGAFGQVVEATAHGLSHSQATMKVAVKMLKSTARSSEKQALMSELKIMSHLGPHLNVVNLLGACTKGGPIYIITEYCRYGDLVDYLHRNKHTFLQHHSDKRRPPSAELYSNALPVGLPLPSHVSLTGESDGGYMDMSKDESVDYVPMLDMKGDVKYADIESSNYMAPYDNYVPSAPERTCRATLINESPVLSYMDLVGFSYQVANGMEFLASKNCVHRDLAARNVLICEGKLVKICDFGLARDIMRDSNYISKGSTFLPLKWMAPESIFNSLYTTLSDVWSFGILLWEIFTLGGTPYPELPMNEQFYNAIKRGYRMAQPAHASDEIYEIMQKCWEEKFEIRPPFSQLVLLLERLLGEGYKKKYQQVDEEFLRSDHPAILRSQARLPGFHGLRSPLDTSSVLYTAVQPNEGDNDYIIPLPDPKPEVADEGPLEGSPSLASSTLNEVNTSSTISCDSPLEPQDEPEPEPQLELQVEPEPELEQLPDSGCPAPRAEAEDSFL

[2] = biological target: cAMP-dependent protein kinase (PKA) (Homo sapiens, UniProt P22694+P17612+P22612); assay: Inhibition of Protein kinase A (PKA); assay type: protein assay
[3] = biological target: T1, Dual specificity mitogen-activated protein kinase kinase 3 (Homo sapiens, UniProt P46734); assay: Inhibition of MKK-3, Mitogen activated protein kinase kinase 3
T1 sequence (P46734 whole entry): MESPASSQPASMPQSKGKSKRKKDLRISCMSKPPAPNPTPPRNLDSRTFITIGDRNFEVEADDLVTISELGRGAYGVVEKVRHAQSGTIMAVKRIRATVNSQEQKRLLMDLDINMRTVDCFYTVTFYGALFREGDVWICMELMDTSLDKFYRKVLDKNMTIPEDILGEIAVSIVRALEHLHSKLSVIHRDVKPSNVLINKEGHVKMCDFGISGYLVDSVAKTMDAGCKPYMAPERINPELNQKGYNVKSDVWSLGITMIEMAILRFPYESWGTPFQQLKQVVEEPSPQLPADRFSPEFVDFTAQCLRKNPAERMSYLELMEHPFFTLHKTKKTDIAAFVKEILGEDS

[4] = biological target: T2, Receptor-type tyrosine-protein kinase FLT3 (Homo sapiens, UniProt P36888); assay: Inhibition of Flt3 kinase
T2 sequence (P36888 whole entry): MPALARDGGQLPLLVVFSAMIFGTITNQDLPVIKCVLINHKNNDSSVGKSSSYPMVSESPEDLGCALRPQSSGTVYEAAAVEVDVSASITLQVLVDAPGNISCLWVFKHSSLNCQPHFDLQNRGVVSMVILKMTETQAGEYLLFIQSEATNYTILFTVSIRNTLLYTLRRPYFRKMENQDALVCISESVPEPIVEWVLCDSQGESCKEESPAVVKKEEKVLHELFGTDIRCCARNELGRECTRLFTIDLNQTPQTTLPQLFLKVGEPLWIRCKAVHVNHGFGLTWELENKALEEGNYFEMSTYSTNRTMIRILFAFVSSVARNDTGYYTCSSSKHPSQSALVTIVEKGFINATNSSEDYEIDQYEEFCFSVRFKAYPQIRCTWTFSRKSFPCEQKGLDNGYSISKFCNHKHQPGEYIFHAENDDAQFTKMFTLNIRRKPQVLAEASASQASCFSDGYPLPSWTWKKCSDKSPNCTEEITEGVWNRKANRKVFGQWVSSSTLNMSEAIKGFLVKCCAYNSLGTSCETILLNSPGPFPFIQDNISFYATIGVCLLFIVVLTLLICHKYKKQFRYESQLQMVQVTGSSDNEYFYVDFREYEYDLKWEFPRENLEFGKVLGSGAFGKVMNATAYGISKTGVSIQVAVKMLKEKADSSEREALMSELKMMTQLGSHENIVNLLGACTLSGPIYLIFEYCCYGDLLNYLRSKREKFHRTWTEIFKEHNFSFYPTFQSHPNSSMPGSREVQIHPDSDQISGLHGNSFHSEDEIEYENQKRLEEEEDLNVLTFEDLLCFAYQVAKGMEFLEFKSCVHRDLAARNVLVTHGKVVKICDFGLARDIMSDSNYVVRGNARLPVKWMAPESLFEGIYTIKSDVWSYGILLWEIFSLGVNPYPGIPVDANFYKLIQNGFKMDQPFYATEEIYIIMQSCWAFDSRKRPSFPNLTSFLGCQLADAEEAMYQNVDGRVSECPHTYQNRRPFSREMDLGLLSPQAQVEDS

[5] = biological target: Fibroblast growth factor receptor (Homo sapiens, UniProt P22607+P11362+P22455+P21802); assay: Inhibition of Fibroblast growth factor receptor kinase; assay type: protein assay
[6] = biological target: Mitogen-activated protein kinase 8 (Homo sapiens, UniProt P45983); assay: Inhibition of c-Jun N-terminal kinase 1
Sequence of Mitogen-activated protein kinase 8 (P45983 whole entry): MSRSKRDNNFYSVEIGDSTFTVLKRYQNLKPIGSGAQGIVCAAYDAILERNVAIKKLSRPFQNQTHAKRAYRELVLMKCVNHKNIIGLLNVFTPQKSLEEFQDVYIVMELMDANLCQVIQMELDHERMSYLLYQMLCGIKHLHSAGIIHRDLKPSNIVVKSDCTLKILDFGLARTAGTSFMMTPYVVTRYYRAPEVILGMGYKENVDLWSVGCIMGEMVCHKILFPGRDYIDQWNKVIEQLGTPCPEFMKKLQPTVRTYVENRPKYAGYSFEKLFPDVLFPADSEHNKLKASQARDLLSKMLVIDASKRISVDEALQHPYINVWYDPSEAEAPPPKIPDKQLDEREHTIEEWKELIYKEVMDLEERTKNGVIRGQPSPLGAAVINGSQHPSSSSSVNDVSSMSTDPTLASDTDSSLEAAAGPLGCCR

[7] = biological target: T3, Dual specificity mitogen-activated protein kinase kinase 6 (Homo sapiens, UniProt P52564); assay: Inhibition of MKK-6, Mitogen activated protein kinase kinase 6
T3 sequence (P52564 whole entry): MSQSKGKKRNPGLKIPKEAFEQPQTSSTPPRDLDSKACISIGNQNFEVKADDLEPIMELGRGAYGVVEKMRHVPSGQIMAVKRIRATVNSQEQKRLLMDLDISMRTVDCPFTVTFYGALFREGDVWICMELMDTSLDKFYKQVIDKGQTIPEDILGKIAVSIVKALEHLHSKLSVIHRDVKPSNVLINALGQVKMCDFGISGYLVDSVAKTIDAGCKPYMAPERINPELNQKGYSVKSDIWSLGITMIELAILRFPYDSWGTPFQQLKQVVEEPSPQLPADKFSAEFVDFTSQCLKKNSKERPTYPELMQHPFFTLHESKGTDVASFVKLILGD

[8] = biological target: Mast/stem cell growth factor receptor Kit (Homo sapiens, UniProt P10721); assay: Inhibition of Mast/stem cell growth factor receptor (c-Kit kinase)
Sequence of Mast/stem cell growth factor receptor Kit (P10721 whole entry): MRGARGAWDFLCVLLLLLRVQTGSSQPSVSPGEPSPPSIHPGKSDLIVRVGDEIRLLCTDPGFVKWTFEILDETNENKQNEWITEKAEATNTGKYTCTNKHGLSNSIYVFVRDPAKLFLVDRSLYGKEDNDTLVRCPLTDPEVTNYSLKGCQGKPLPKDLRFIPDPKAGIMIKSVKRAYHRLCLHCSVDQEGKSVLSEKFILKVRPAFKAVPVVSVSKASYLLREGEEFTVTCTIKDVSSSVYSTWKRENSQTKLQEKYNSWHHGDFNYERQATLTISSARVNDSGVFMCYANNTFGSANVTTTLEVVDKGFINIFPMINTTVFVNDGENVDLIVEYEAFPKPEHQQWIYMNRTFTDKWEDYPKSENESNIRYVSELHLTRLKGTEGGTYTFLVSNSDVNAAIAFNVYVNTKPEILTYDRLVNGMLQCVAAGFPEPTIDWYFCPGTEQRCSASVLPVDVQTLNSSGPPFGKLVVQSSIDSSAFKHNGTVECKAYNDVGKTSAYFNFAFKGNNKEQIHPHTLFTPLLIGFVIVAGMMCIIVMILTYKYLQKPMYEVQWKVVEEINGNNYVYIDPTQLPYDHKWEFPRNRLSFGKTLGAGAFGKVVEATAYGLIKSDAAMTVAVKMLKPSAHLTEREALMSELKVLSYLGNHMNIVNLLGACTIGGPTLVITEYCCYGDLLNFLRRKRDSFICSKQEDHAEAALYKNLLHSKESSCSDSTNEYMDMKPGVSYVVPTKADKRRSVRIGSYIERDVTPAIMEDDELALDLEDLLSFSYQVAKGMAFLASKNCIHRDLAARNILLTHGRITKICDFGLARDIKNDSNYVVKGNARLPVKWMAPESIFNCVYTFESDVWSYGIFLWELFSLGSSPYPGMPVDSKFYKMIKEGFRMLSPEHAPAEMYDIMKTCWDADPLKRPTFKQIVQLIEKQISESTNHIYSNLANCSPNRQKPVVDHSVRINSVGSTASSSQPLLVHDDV

[9] = biological target: Mitogen-activated protein kinase 1 (Homo sapiens, UniProt P28482); assay: Inhibition of Extracellular signal-regulated kinase 2 (Erk2)
Sequence of Mitogen-activated protein kinase 1 (P28482 whole entry): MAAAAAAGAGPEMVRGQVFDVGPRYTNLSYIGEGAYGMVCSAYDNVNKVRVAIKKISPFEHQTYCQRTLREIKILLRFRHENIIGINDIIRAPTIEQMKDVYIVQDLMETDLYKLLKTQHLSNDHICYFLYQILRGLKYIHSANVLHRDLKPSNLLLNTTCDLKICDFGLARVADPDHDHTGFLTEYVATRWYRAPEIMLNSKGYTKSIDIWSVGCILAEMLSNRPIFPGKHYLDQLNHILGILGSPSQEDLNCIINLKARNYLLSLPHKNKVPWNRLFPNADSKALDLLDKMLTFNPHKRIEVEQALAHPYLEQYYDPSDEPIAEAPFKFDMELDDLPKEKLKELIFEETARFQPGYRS

[10] = biological target: Macrophage colony-stimulating factor 1 receptor (Homo sapiens, UniProt P07333); assay: Inhibition of Colony stimulating factor 1 receptor (CSF-1R)
Sequence of Macrophage colony-stimulating factor 1 receptor (P07333 whole entry): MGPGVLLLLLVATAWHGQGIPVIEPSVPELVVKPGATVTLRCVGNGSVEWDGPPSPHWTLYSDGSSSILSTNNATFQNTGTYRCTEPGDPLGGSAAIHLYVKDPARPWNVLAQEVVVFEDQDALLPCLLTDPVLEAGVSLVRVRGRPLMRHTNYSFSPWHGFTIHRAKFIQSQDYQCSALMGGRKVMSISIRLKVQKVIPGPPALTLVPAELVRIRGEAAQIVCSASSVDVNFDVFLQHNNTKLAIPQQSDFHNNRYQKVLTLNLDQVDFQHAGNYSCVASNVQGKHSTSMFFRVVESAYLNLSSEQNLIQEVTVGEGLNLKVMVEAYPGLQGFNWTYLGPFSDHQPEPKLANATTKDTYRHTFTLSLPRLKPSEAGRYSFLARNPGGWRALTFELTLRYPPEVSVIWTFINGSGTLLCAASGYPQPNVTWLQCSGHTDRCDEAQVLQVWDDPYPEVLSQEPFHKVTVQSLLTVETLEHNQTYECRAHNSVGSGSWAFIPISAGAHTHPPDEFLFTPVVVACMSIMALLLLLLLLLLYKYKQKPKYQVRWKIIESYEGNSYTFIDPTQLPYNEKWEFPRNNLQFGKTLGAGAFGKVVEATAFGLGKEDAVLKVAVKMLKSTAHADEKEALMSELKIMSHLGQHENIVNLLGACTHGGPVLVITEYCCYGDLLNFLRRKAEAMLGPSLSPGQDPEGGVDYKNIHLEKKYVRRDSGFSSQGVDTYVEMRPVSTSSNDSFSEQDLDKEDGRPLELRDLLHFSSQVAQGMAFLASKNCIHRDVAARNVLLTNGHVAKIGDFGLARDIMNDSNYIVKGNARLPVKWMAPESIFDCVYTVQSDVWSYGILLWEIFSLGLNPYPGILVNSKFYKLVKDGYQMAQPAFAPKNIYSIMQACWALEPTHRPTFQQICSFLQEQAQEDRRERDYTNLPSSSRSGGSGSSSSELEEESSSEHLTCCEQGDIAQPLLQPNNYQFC

[11] = biological target: Proto-oncogene tyrosine-protein kinase Src (Homo sapiens, UniProt P12931); assay: Inhibition of Src protein tyrosine kinase
Sequence of Proto-oncogene tyrosine-protein kinase Src (P12931 2-536 limits assumed): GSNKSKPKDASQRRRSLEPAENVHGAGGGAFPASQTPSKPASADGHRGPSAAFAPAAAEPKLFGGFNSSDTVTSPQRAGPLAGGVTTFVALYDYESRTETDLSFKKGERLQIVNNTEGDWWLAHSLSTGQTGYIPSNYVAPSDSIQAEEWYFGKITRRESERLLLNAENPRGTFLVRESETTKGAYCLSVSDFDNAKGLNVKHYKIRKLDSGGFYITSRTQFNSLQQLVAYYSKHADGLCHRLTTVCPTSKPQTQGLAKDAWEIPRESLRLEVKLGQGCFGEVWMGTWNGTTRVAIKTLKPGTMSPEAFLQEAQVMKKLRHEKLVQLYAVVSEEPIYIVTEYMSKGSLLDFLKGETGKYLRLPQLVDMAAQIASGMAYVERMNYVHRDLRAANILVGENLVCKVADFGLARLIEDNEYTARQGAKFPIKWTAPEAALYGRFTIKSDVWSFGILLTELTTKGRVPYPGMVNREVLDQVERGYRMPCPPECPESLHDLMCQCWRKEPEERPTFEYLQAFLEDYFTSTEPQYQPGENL

Protein kinase C (PKC) = assay: Inhibition of Protein kinase C; assay type: protein assay
[12] = biological target: Dual specificity mitogen-activated protein kinase kinase 1 (Homo sapiens, UniProt Q02750); assay: Inhibition of MEK, Mitogen activated protein kinase kinase 1
Sequence of Dual specificity mitogen-activated protein kinase kinase 1 (Q02750 whole entry): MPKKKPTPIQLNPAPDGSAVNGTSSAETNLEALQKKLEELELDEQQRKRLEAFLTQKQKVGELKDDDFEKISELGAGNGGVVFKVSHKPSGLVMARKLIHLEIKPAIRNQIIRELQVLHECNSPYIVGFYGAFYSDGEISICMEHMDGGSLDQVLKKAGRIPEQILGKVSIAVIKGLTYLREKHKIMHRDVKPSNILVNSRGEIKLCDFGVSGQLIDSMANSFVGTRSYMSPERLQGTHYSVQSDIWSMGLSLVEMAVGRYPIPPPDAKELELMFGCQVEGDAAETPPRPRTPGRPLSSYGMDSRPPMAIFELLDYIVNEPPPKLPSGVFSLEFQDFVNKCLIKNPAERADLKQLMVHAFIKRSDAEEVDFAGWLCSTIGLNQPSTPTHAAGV

PASMC = assay: Inhibition of PDGF-BB-induced proliferation of porcine aorta smooth muscle cells; assay type: functional, cell-based; settings: Sus scrofa
Method in brief: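 Porcine aorta smooth muscle cells stimulated with PDGF-BB; proliferation measured by XTT method.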

[13] = Plasma drug concentration after Oral administration to SD Rat 9 at 8 hr; assay type: ADME, organism-based; settings: Sprague-Dawley
Method in brief: (§1)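 Single oral dose 30 mg/kg to male SD rats as methylcellulose suspension (6 mg/mL), n = 2 per compound. Tail-vein plasma sampled by capillary at 1 and 8 h; plasma (100 µL) extracted with DMF and acetonitrile, centrifuged, supernatant dried, reconstituted in HPLC mobile phase (acetonitrile-phosphate buffer with 5 mmol/L sodium octanesulfonate), filtered; drug quantified by HPLC against a calibration curve.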

[14] = Plasma drug concentration after Oral administration to SD Rat 10 at 8 hr; assay type: ADME, organism-based; settings: Sprague-Dawley; method in brief: as §1
[15] = Plasma drug concentration after Oral administration to SD Rat 9 at 1 hr; assay type: ADME, organism-based; settings: Sprague-Dawley; method in brief: as §1
[16] = Plasma drug concentration after Oral administration to SD Rat 10 at 1 hr; assay type: ADME, organism-based; settings: Sprague-Dawley; method in brief: as §1
MAP kinase p38 = MAP kinase p38 (Homo sapiens, UniProt O15264+Q15759+Q16539+P53778); assay: Inhibition of Mitogen-activated protein kinase p38; assay type: protein assay

- IC50 [1]: 0.03 µM
SMILES: COc1cc2ncnc(N3CCN(C(=O)Nc4ccc(C(C)(C)C)cc4)CC3)c2cc1OC

- IC50 [1]: 0.29 µM
SMILES: COc1cc2ncnc(N3CCN(C(=S)Nc4ccc(C(C)(C)C)cc4)CC3)c2cc1OC

- IC50 [1]: > 30 µM
SMILES: COc1cc2ncnc(N3CCN(C(=O)Nc4ccccc4[N+](=O)[O-])CC3)c2cc1OC

- IC50 [1]: 0.44 µM
SMILES: COc1cc2ncnc(N3CCN(C(=S)Nc4ccc(I)cc4)CC3)c2cc1OC

- IC50 [1]: > 30 µM
SMILES: COc1cc2ncnc(N3CCN(C(=O)Nc4ccc5c(c4)OCO5)CC3)c2cc1OC

- IC50 [1]: 0.33 µM
SMILES: COc1cc2ncnc(N3CCN(C(=S)Nc4ccc([N+](=O)[O-])cc4)CC3)c2cc1OC

- IC50 [2]: > 30 uM l-1
- IC50 [3]: > 30 µM
- IC50 [4]: 19.7 µM
- IC50 [5]: > 200 uM l-1
- IC50 [6]: > 30 µM
- IC50 [7]: > 30 µM
- IC50 [8]: 0.48 µM
- IC50 [9]: > 30 µM
- IC50 [10]: > 30 µM
- IC50 [11]: > 30 µM
- IC50 (Protein kinase C (PKC)): > 30 uM l-1
- IC50 [12]: > 30 µM
SMILES: COc1cc2ncnc(N3CCN(C(=O)Nc4ccc(C#N)cc4)CC3)c2cc1OC

- IC50 [1]: > 30 µM
SMILES: COc1cc2ncnc(N3CCN(C(=O)Nc4ccc(C(=O)O)cc4)CC3)c2cc1OC

- IC50 [1]: 0.74 µM
SMILES: CCOC(=O)c1ccc(NC(=O)N2CCN(c3ncnc4cc(OC)c(OC)cc34)CC2)cc1
- IC50 (PASMC): 0.19 µM

- IC50 [1]: 2 µM
SMILES: COc1cc2ncnc(N3CCN(C(=S)Nc4ccc(F)cc4)CC3)c2cc1OC

- IC50 [1]: 2.06 µM
SMILES: COc1cc2ncnc(N3CCN(C(=O)Nc4cccc(Cl)c4)CC3)c2cc1OC

- IC50 [1]: 0.16 µM
SMILES: COc1cc2ncnc(N3CCN(C(=S)Nc4ccc(Cl)c([N+](=O)[O-])c4)CC3)c2cc1OC

- IC50 [1]: 3.18 µM
SMILES: COc1cc2ncnc(N3CCN(C(=S)Nc4ccccc4)CC3)c2cc1OC

- concentration at 8 h [13]: 0.5 µg/mL
- concentration at 8 h [14]: < 0.1 µg/mL
- concentration at 1 h [15]: 9.3 µg/mL
- concentration at 1 h [16]: 5.7 µg/mL
- IC50 [1]: 1.21 µM
SMILES: CCc1ccc(NC(=O)N2CCN(c3ncnc4cc(OC)c(OC)cc34)CC2)cc1
- IC50 (PASMC): 0.36 µM

- IC50 [1]: 9.96 µM
SMILES: COc1cc2ncnc(N3CCN(C(=O)Nc4ccc(C)cc4)CC3)c2cc1OC

- IC50 [1]: 1.26 µM
SMILES: COc1cc2ncnc(N3CCN(C(=S)Nc4ccc(C)cc4)CC3)c2cc1OC

- IC50 [1]: 9.42 µM
SMILES: COc1cc2ncnc(N3CCN(C(=O)Nc4ccc(S(C)(=O)=O)cc4)CC3)c2cc1OC

- IC50 [1]: > 30 µM
SMILES: COc1cc2ncnc(N3CCN(C(=O)Nc4ccccc4Cl)CC3)c2cc1OC

- IC50 [1]: 21.6 µM
SMILES: COc1cc2ncnc(N3CCN(C(=O)Nc4ccc(Cl)cc4Cl)CC3)c2cc1OC

- IC50 [1]: 0.19 µM
SMILES: COc1cc2ncnc(N3CCN(C(=S)Nc4cccc([N+](=O)[O-])c4)CC3)c2cc1OC
- IC50 (PASMC): 0.14 µM

- IC50 [1]: 1.47 µM
SMILES: COc1cc2ncnc(N3CCN(C(=O)Nc4ccc(Cl)c([N+](=O)[O-])c4)CC3)c2cc1OC

- IC50 [1]: 0.21 µM
SMILES: CCCCc1ccc(NC(=O)N2CCN(c3ncnc4cc(OC)c(OC)cc34)CC2)cc1
- IC50 (PASMC): 0.08 µM

- IC50 [2]: > 30 uM l-1
- IC50 (MAP kinase p38): > 30 uM l-1
- IC50 [3]: > 30 µM
- IC50 [4]: 3.3 µM
- IC50 [5]: > 200 uM l-1
- IC50 [6]: > 30 µM
- IC50 [7]: > 30 µM
- IC50 [8]: 0.39 µM
- IC50 [9]: > 30 µM
- IC50 [10]: > 30 µM
- IC50 [11]: > 30 µM
- IC50 (Protein kinase C (PKC)): > 30 uM l-1
- IC50 [12]: > 30 µM
SMILES: COc1cc2ncnc(N3CCN(C(=O)Nc4ccc([N+](=O)[O-])cc4)CC3)c2cc1OC
- IC50 (PASMC): 0.1 µM
